# Screens as filed in PubChem BioAssay.
# Many of the other results were omitted from the sample, so hits are more common in it than they were.
# IDH1 mut inh = IDH1 R132H (human) inhibition. O75874. IDH1 R132H reductase, diaphorase/resazurin fluorescence, 60 min. inhibition, % at 10 µM. 0.18% of 70,000 active. AID 624101; in the data active means inhibition above about 34%; inconclusive means no clear call, values can overlap the other calls; inactive means below about 11%;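 further: 0% = DMSO and 100% = no enzyme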
# T cruzi growth-1 = T. cruzi proliferation inhibition; T. cruzi beta-gal in NIH3T3, GalScreen luminescence, 90 h; inhibition, % at 8.34 µM; 5.9% of 77,000 active;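 active means mean inhibition above about 93%, with at least 55% of replicates each passing it, limit read from the data, passing the limit was not always enough; inconclusive means only one of those two conditions holds; inactive means neither condition holds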
# KDM4C inh = KDM4C (human) demethylase inhibition; 0.15% of 96,000 active; Q9H3R0; GST-KDM4C 2-372, H3K9me3 peptide, LANCE TR-FRET; inhibition, % at 12.5 µM;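 active means mean replicate inhibition above about 25%, with at least 55% of replicates also reaching it, limit read from the data, passing the limit was not always enough; inconclusive means only one of those two conditions met; inactive means neither condition met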
# Target sequence (Q9H3R0 2-372 limits assumed): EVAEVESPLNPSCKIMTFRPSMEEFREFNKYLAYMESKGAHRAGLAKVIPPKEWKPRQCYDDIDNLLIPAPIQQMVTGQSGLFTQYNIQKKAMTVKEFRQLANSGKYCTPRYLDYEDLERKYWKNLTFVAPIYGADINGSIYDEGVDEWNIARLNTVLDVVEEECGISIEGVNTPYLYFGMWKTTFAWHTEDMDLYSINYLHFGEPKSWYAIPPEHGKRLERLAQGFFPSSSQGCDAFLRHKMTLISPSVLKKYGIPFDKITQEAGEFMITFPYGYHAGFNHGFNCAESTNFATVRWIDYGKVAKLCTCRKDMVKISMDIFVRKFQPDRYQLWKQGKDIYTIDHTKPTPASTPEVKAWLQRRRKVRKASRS
#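 Assay system: GST-GASC-1 enzyme fragment 2-372 | Amount: 10 nM enzyme | Medium: HEPES buffer, pH 7.5, plus ascorbate | Reagent: H3K9me3 peptide substrate, Fe(II), 2-oxoglutarate | Doses: Single-point compound screen | Incubation: 30 min demethylation and 1 h detection at room temperature | Measured by: LANCE TR-FRET, excitation 340 nm, emissions 618 and 671 nm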
# T cruzi growth-2 = blocks T. cruzi growth in NIH3T3 host cells. shares compounds with T cruzi growth-1. T. cruzi beta-gal in NIH3T3, GalScreen luminescence, 90 h. inhibition, % at 8.35 µM. 72% of 5,600 active. AID 651739;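 active means mean replicate inhibition above about 95% and at least 55% of replicates individually reaching it, limit read from the data; inconclusive means only one of the two criteria is met; inactive means neither criterion is met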
# T cruzi growth-3 = inhibitors of T. cruzi proliferation; shares compounds with T cruzi growth-1; T. cruzi beta-gal in NIH3T3, GalScreen luminescence, 90 h; inhibition, % at 2.09 µM; 21% of 5,600 active; AID 651740;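 active means mean inhibition above about 95%, with at least 55% of replicates also reaching it, limit read from the data; inconclusive means meets just one of the two conditions; inactive means meets neither condition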;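 further: plate controls were neutral control median for no effect and positive control median for full effect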
# NIH3T3 tox = cytotoxicity in mouse NIH/3T3 fibroblasts | shares compounds with T cruzi growth-1 | cytotoxicity (signal decrease), % at 8.35 µM | 14% of 5,600 active | AID 651742 | NIH/3T3 viability, CellTiter-Glo ATP luminescence, 90 h;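 active means mean signal decrease across replicates above about 35% based on untreated-well scatter, with enough replicates individually passing, limit read from the data; inconclusive means no rule stated though some were filed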;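 further: 0% = median of neutral control wells and 100% = median of positive control wells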
# 3T3 cytotox 2 = NIH/3T3 (mouse) viability loss. AID 651744. inhibition, % at 24.9 µM. NIH/3T3 viability, CellTiter-Glo ATP luminescence, 90 h. shares compounds with T cruzi growth-1. 56% of 5,600 active;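 active means mean loss of cell viability signal at or above a set limit, and enough replicates individually reaching it; inconclusive means meets only the mean limit or only the replicate share; inactive means meets neither condition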;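 further: 0% = median of neutral control wells and 100% = median of positive control wells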
# Numbers without * were called inactive; ? = inconclusive; / = no result shown.
SMILES,IDH1 mut inh,T cruzi growth-1,KDM4C inh,T cruzi growth-2,T cruzi growth-3,NIH3T3 tox,3T3 cytotox 2
O=C(C[C@@H]1CC[C@@H]2[C@H](COC[C@@H](O)CN2CCC(F)(F)F)O1)NCC1CC1,/,26,-1,/,/,/,/
O=C(COc1cccc(C(F)(F)F)c1)NCc1cccnc1,3,/,/,/,/,/,/
C[C@H]1CN([C@@H](C)CO)C(=O)c2c(c3ccccc3n2C)-c2ccccc2CO[C@@H]1CN(C)S(=O)(=O)c1cccc(F)c1,/,102*,7,108*,86,-22,27*
COc1cc(S(=O)(=O)n2cnc3cc(C)c(C)cc32)c(OC)cc1Cl,-2,/,/,/,/,/,/
COc1cc(S(=O)(=O)NCCc2ccccc2)c(OC)cc1Br,1,/,/,/,/,/,/
COc1ccc(S(=O)(=O)N(C)C[C@H]2OCCCC[C@H](C)Oc3ccc(NS(=O)(=O)c4cn(C)cn4)cc3C(=O)N([C@H](C)CO)C[C@H]2C)cc1,-9,70,-2,/,/,/,/
C[C@@H]1CN([C@H](C)CO)C(=O)c2cc(NS(=O)(=O)c3ccc(F)cc3)ccc2O[C@@H](C)CCCCO[C@H]1CN(C)S(=O)(=O)c1ccc(Cl)cc1,/,?,0,105*,113*,-1,13
COc1cccc(-c2ccc([C@H]3[C@H]4CN(CC5CCOCC5)CCCCN4[C@H]3CO)cc2)c1,/,104*,/,74,23,3,58*
C[C@H](CO)N1C[C@H](C)[C@@H](CN(C)C(=O)Nc2cccc3ccccc23)Oc2c(NC(=O)C3CCOCC3)cccc2C1=O,0,40,7,/,/,/,/
COc1cccc(NC(=O)N(C)C[C@H]2Oc3cc(C#Cc4ccccc4)ccc3S(=O)(=O)N([C@H](C)CO)C[C@H]2C)c1,/,85*,/,100*,114*,5,5
CO[C@@H]1CN(C)C(=O)c2cc(NC(=O)c3nc4ccccc4s3)ccc2OC[C@H](C)N(Cc2ccncc2)C[C@@H]1C,0,99*,0,90,44,-15,61*
C[C@@H]1CN([C@H](C)CO)C(=O)Cc2cc(NC(=O)C3CCCCC3)ccc2O[C@@H]1CN(C)Cc1ccc2c(c1)OCO2,/,29,3,/,/,/,/
C[C@@H](O)[C@@H](O)[C@@H](O)C/C=N/NC(=O)CCCCCC(=O)Nc1ccccc1O,0,/,/,/,/,/,/
COc1ccccc1CNC(=O)C[C@H]1CC[C@H](NC(C)=O)[C@H](CO)O1,0,-57,-1,/,/,/,/
C[C@@H]1CCCCO[C@@H](CN(C)CC2CC2)[C@H](C)CN([C@@H](C)CO)C(=O)c2cc(NC(=O)Nc3ccccc3)ccc2O1,/,82,15,/,/,/,/
C[C@H](CO)N1C[C@H](C)[C@@H](CN(C)S(=O)(=O)c2ccc(Cl)cc2)OCCCC[C@H](C)Oc2ccc(NC(=O)Cc3ccccc3)cc2C1=O,/,40,-1,/,/,/,/
COCC#Cc1ccc2c(c1)O[C@@H](CN(C)S(=O)(=O)c1cccc(F)c1)[C@H](C)CN([C@@H](C)CO)S2(=O)=O,-1,64,-1,/,/,/,/
C[C@H]1CN([C@@H](C)CO)C(=O)c2cccc(NC(=O)Nc3ccc(C(F)(F)F)cc3)c2O[C@@H]1CN(C)Cc1ccc(Cl)c(Cl)c1,4,?,-1,98*,106*,45*,105*
CCOc1ccc(S(=O)(=O)NCCN2CCOCC2)cc1C,0,/,/,/,/,/,/
C[C@H](CO)N1C[C@H](C)[C@H](CN(C)S(=O)(=O)c2ccc(F)cc2)Oc2cc(C#Cc3ccncc3)ccc2S1(=O)=O,1,114*,-6,92,45,?,65*
C[C@@H]1CN([C@H](C)CO)C(=O)c2cccc(NC(=O)Nc3ccc4c(c3)OCO4)c2O[C@H]1CN(C)Cc1ccc(Cl)c(Cl)c1,/,?,-1,101*,80,21,25*
O=C1C(=O)C(C2CCC(c3ccc(Cl)cc3)CC2)C(=O)c2ccccc21 (centres undefined),1,/,/,/,/,/,/
CCn1c(SCC(=O)Nc2ccc(Cl)cc2Cl)nnc1-c1ccccc1,-1,/,/,/,/,/,/
C[C@H]1CN([C@@H](C)CO)C(=O)Cc2cc(NC(=O)Cc3cn(C)c4ccccc34)ccc2O[C@H]1CN(C)Cc1ccc(C(F)(F)F)cc1,-7,90,-9,/,/,/,/
CO[C@@H](CN(C)S(=O)(=O)c1ccc(C)cc1)[C@@H](C)CN(Cc1ccccc1Cl)[C@H](C)CO,0,100*,0,95*,32,?,51*
SMILES,IDH1 mut inh,T cruzi growth-1,KDM4C inh,T cruzi growth-2,T cruzi growth-3,NIH3T3 tox,3T3 cytotox 2
CC(C)NC(=O)Nc1ccc2c(c1)CC(=O)N([C@H](C)CO)C[C@H](C)[C@H](CN(C)S(=O)(=O)c1ccc(Cl)cc1)O2,-9,102*,-2,-52,-24,-30,9
C[C@@H]1CCCCO[C@H](CN(C)C(=O)Nc2ccc(C(F)(F)F)cc2)[C@H](C)CN([C@@H](C)CO)C(=O)c2cc(NC(=O)Nc3ccc(F)cc3)ccc2O1,/,111*,2,106*,118*,-8,13
Nc1c(S(=O)(=O)c2ccccc2)nnn1-c1ccc(OC(F)(F)F)cc1,0,/,/,/,/,/,/
CC(C)NC(=O)Nc1ccc2c(c1)C(=O)N([C@@H](C)CO)C[C@@H](C)[C@H](CN(C)C(=O)NC(C)C)OCCCC[C@H](C)O2,-2,11,-2,/,/,/,/
C[C@H](CO)N1C[C@H](C)[C@H](CN(C)Cc2ccc(-c3ccccc3)cc2)Oc2ccc(NC(=O)CCN3CCOCC3)cc2CC1=O,-1,18,2,/,/,/,/
COc1ccccc1CNC(=O)C[C@H]1CC[C@H]2[C@@H](COC[C@@H](O)CN2C(=O)Nc2ccc(C(F)(F)F)cc2)O1,/,-63,-3,/,/,/,/
C[C@H]1CN([C@@H](C)CO)S(=O)(=O)c2ccc(C#CCN(C)C)cc2O[C@H]1CN(C)CC1CC1,-1,110*,3,?,43,15,12
O=C(CSc1nc(-c2ccccc2)c(-c2ccccc2)[nH]1)Nc1ccc(F)cc1,1,/,/,/,/,/,/
CCCC#Cc1ccc2c(c1)O[C@H](CN(C)S(=O)(=O)c1cccc(F)c1)[C@@H](C)CN([C@H](C)CO)S2(=O)=O,1,122*,0,101*,106*,-3,24*
O=S(=O)(c1ccccc1)N1CCCCN2[C@H](C1)[C@H](c1ccc(C#Cc3ccccc3)cc1)[C@@H]2CO,/,?,1,101*,78,?,105*
Cc1ccc(S(=O)(=O)Nc2ccc3c(c2)C(=O)N([C@@H](C)CO)C[C@H](C)[C@H](CN(C)Cc2ccc4c(c2)OCO4)OCCCC[C@@H](C)O3)cc1,/,31,0,/,/,/,/
C[C@H](CO)N1C[C@H](C)[C@H](CN(C)Cc2ccc3c(c2)OCO3)Oc2ccc(NC(=O)C3CC3)cc2C1=O,/,-28,0,/,/,/,/
